1 molecule from ChEMBL document CHEMBL4024799, “Synthesis and Biological Characterization of Aryl Uracil Inhibitors of Hepatitis C Virus NS5B Polymerase: Discovery of ABT-072, a trans-Stilbene Analog with Good Oral Bioavailability” (J Med Chem, 2018) can be followed below.

The term solubility denotes how much of the substance goes into solution per volume. Broadly, the AUC is concentration integrated over time. The Kp is the ratio of the level in a tissue or fluid to that in plasma or blood. One may read the clearance as a measure of how efficiently the substance is removed, as volume per time. Read a low clearance as inefficient removal. A word on the Cmax: it is the peak of the concentration-time curve. The AUC(0-inf) is the area under the concentration-time curve extrapolated to infinity. Read a low AUC(0-inf) as low exposure. Usually Tmax stands for the time at which the peak concentration occurs.

Molecules are shown by their SMILES. ≈ marks a conversion by molar mass, not a printed value. Calls of active or inactive are those of the source. No cut-off for these calls is given here.

Data set [1] is described as follows: Aqueous solubility of the compound at pH 7.2. Particulars: buffer, read-out: solubility. Type of data set: physicochemical.
Data set [2] in a line: Half life in Sprague-Dawley rat at 5 mg/kg, po. Particulars: in vivo. It counts as ADME, organism-based. The method, boiled down:
(§1)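 Sprague-Dawley rats, n = 3 per experiment; solution in DMSO:PEG400 (1:9, v/v) given IV or oral; 5 mg/kg for both routes, and 30 mg/kg oral; plasma t1/2, Vss, clearance, Cmax, AUC and F% determined.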

Data set [3] can be described thus: AUC in Sprague-Dawley rat at 5 mg/kg, po. It counts as ADME, organism-based. Particulars: in vivo. The essentials: as §1
Data set [4] deals with Rattus norvegicus. Description: AUC in Sprague-Dawley rat at 5 mg/kg, iv. It counts as ADME, organism-based. Particulars: in vivo. The essentials:
as §1

Data set [5] can be described thus: Ratio of drug level in Sprague-Dawley rat liver to plasma at 5 mg/kg, po after 24 hrs. It counts as ADME, organism-based. The essentials: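 Male/female not given; Sprague-Dawley rats, n = 3 per experiment, single 5 mg/kg oral dose given as a solution in DMSO:PEG400 (1:9, v/v). Drug concentrations measured in liver tissue and plasma at 12 h and 24 h post-dose; value reported as the liver-to-plasma concentration ratio.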

Data set [6] in a line: Half life in Sprague-Dawley rat at 30 mg/kg, po. Type of data set: ADME, organism-based. Particulars: in vivo. The method, boiled down: as §1
Data set [7] in a line: Plasma clearance in dog at 2.5 mg/kg, iv. It counts as ADME, organism-based, Canis lupus familiaris.
Data set [8] relates to Canis familiaris. Description: AUC in dog at 2.5 mg/kg, iv. It counts as ADME, organism-based, Canis lupus familiaris. Particulars: in vivo.
A short description of data set [9]: Half life in dog at 2.5 mg/kg, po. Type of data set: ADME, organism-based, Canis lupus familiaris. Particulars: in vivo.
For data set [10], the system named is Canis familiaris. Description: AUC in dog at 2.5 mg/kg, po. It counts as ADME, organism-based, Canis lupus familiaris. Particulars: in vivo.
The nature of data set [11]: Terminal half life in human at 80 mg administered as single dose. Particulars: in vivo, read-out: beta t1/2 (converted). It counts as ADME. The essentials: (§2)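 Single oral doses of 80, 160 or 320 mg in healthy subjects; plasma concentration-time profiles reported as mean (+SD); Cmax and terminal phase half-life derived.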
Data set [12] can be described thus: Ratio of drug level in dog liver to plasma at 2.5 mg/kg, po after 24 hrs. Type of data set: ADME, organism-based, Canis lupus familiaris.
Data set [13] in a line: Cmax in dog at 30 mg/kg, po. It counts as ADME, organism-based, Canis lupus familiaris. Details: dose 30 mg/kg, route oral. Particulars: in vivo.
The subject of data set [14] is Plasma. Description: Drug level in po dosed dog plasma up to 24 hrs. It counts as ADME, organism-based, Canis lupus familiaris. Particulars: in vivo. The method, boiled down:
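Dogs given oral doses; liver tissue and plasma drug levels measured at 12 and 24 h; liver:plasma ratio calculated.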

The test system of data set [15] is Plasma. Description: Drug level in po dosed Sprague-Dawley rat plasma up to 24 hrs. Type of data set: ADME, organism-based. Particulars: in vivo. The essentials:
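Sprague-Dawley rats given oral doses; liver tissue and plasma levels measured at 12 and 24 h; liver:plasma ratio calculated.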

The test system of data set [16] is Hepatitis C virus (isolate H77). Description: Inhibition of HCV genotype 1a H77 NS5B RNA dependent RNA polymerase C316H mutant assessed as reduction in [3H]UTP incorporation in to RNA preincubated for 15 mins followed by [3H]UTP addition measured after 3 hrs by microbeta scintillation counting method. The essentials: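 Standard NS5B polymerase inhibition assay using genotype 1a (H77) or 1b (BK) enzyme. RNA product formation was measured as ³H-UTP incorporated into RNA, read by scintillation counting. IC50 was calculated with a standard IC50 equation.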

The test system of data set [17] is Plasma. Description: Drug uptake in human plasma administered as single dose. It counts as ADME, cell-free.
The nature of data set [18]: Cmax in human at 160 mg administered as single dose. It counts as ADME. Also on record: dose 160 mg. Particulars: in vivo. The method, boiled down:
as §2

The nature of data set [19]: Terminal half life in human at 160 mg administered as single dose. Type of data set: ADME. Particulars: in vivo, read-out: beta t1/2 (converted). The method, boiled down: as §2
Data set [20] can be described thus: Cmax in human at 320 mg administered as single dose. Type of data set: ADME. Particulars: in vivo. Details: dose 320 mg. The essentials: as §2
Data set [21] is described as follows: AUC (infinity) in human at 320 mg administered as single dose. Details: dose 320 mg, time infinity. Particulars: in vivo. It counts as ADME. The essentials:
as §2

Data set [22] has as its system Hepatitis C virus. Description: Antiviral activity against HCV genotype 1 infected in human assessed as decrease in viral RNA load at 160 mg administered once daily for 2 days. Type of data set: functional, Hepacivirus hominis. The method, boiled down: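 HCV GT1-infected patients (N=4) given 160 mg once daily for 2 days; read-out was least squares mean maximum decrease from baseline in HCV RNA (log10 IU/mL).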

A short description of data set [23]: Tmax in human infected with HCV genotype 1 at 160 mg administered once daily for 2 days. It counts as ADME. Particulars: in vivo.
A short description of data set [24]: AUC (0 to 24 hrs) in human infected with HCV genotype 1 at 160 mg administered once daily for 2 days. Type of data set: ADME. Also on record: time < 24 hr, dose 160 mg. Particulars: in vivo. The essentials: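 HCV GT1-infected patients (N=4) given 160 mg once daily for 2 days; plasma Cmax, AUC and t1/2 determined.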

With `COc1c(/C=C/c2ccc(NS(C)(=O)=O)cc2)cc(-n2ccc(=O)[nH]c2=O)cc1C(C)(C)C` [ABT-072], the solubility in data set [1] turned out to be 20.7 µM (≈ 9.72 µg/mL). In addition, the half-life was 3.1 h in [2]; 3.5 h in data set [6]; 5.4 h in data set [9]; 8.17 h in [11]; 7.63 h in [19]. In addition, the AUC amounted to 2520 ng·h/mL in data set [3], 5730 ng·h/mL in data set [4], 16800 ng·h/mL in data set [8] and 14400 ng·h/mL in data set [10]. Moreover, the Kp at 24 h in data set [5] amounted to 46; in data set [12], 10. Besides, the clearance in data set [7] is 2.5 mL/min/kg. The Cmax in data set [13] worked out at 7560 ng/mL; in data set [18] it was 303 ng/mL; in data set [20] it was 486 ng/mL. For the same molecule, the Drug uptake entry in [14], in data set [15] and in data set [17] was “Dose-dependent effect” throughout. Moreover, the inhibition entry in data set [16] is “inactive”. This molecule came in with an AUC(0-inf) in data set [21] of 7200 ng·h/mL. For the same molecule, in [22], the Activity is on record as 1.18 log10IU/ml. Further, in data set [23], the Tmax was 3.6 h. The AUC at 24 h in [24] was 4180 ng·h/mL.
